# Screens: PubChem, Broad Institute
# This is a sample that favours compounds with a hit; in the whole collection about 5.9% have one here.
# T cruzi growth-1: inhibitors of T. cruzi proliferation; T. cruzi beta-gal in NIH3T3, GalScreen luminescence, 90 h; inhibition, % at 8.34 µM; hit rate 5.9% among 77,000;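 active means mean inhibition above about 93%, with at least 55% of replicates each passing it, limit read from the data, passing the limit was not always enough; inconclusive means only one of those two conditions holds; inactive means neither condition holds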
# KDM4C inh: blocks human GASC-1 (KDM4C) demethylase activity | Q9H3R0 | GST-KDM4C 2-372, H3K9me3 peptide, LANCE TR-FRET | inhibition, % at 12.5 µM | hit rate 0.15% among 96,000;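 active means mean replicate inhibition above about 25%, with at least 55% of replicates also reaching it, limit read from the data, passing the limit was not always enough; inconclusive means only one of those two conditions met; inactive means neither condition met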
# Target sequence (Q9H3R0 2-372 limits assumed): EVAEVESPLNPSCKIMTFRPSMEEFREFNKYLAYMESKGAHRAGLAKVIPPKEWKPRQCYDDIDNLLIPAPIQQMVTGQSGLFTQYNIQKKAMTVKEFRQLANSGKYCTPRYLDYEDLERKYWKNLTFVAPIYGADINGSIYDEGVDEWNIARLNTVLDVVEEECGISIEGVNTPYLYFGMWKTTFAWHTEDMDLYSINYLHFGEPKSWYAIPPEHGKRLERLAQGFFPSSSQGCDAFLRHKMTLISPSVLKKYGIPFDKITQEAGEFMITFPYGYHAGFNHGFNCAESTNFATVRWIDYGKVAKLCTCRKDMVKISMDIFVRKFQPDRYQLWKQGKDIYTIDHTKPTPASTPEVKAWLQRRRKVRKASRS
#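 Test system – GST-tagged GASC-1 (JMJD2C) catalytic fragment, aa 2-372 · Medium – HEPES buffer, pH 7.5, plus ascorbate · Reagent – H3K9me3 peptide with Fe(II)/2OG · Compound – one test concentration per compound · Timing – 30 min reaction, 60 min detection, RT · Technique – TR-FRET with Eu antibody and ULight streptavidin, EDTA stop · Read-out basis – inhibition from TR-FRET ratio decrease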
# Pf Dd2 growth: P. falciparum Dd2 growth inhibition | SYBR Green, 72 h; hits give low values | activity change, % at 10 µM | hit rate 2.3% among 94,000 | AID 1159554; in the data active means activity change below about -80%; inconclusive means no clear call, values can overlap the other calls
# IDH1 R132H inh: blocks human IDH1 R132H reductase activity. inhibition, % at 10 µM. diaphorase/resazurin fluorescence, 60 min. O75874. AID 624101. hit rate 0.18% among 70,000; in the data active means inhibition above about 34%; inconclusive means no clear call, values can overlap the other calls; inactive means below about 11%;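 further: 0% = DMSO and 100% = no enzyme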
# Target sequence (O75874 whole entry R132H): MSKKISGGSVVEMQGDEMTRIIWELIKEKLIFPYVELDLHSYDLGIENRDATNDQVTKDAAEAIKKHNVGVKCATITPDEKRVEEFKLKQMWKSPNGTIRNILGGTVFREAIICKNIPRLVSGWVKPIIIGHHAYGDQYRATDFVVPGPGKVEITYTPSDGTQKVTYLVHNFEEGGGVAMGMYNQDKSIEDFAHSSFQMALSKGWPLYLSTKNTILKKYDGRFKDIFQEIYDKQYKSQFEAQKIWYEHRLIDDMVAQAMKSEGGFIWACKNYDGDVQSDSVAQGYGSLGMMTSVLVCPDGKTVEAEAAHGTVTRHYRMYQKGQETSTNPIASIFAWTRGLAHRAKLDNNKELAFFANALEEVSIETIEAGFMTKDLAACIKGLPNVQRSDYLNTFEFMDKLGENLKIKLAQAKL
# T cruzi growth-2: inhibitors of T. cruzi proliferation; shares compounds with T cruzi growth-1; T. cruzi beta-gal in NIH3T3, GalScreen luminescence, 90 h; inhibition, % at 8.35 µM; hit rate 72% among 5,600;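 active means mean replicate inhibition above about 95% and at least 55% of replicates individually reaching it, limit read from the data; inconclusive means only one of the two criteria is met; inactive means neither criterion is met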
# T cruzi growth-3: inhibitors of T. cruzi proliferation; shares compounds with T cruzi growth-1; T. cruzi beta-gal in NIH3T3, GalScreen luminescence, 90 h; inhibition, % at 2.09 µM; hit rate 21% among 5,600; AID 651740;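 active means mean inhibition above about 95%, with at least 55% of replicates also reaching it, limit read from the data; inconclusive means meets just one of the two conditions; inactive means meets neither condition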;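 further: plate controls were neutral control median for no effect and positive control median for full effect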
# 3T3 cytotox: NIH/3T3 (mouse) viability loss | shares compounds with T cruzi growth-1 | NIH/3T3 viability, CellTiter-Glo ATP luminescence, 90 h | cytotoxicity (signal decrease), % at 8.35 µM | hit rate 14% among 5,600 | AID 651742;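 active means mean signal decrease across replicates above about 35% based on untreated-well scatter, with enough replicates individually passing, limit read from the data; inconclusive means no rule stated though some were filed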;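 further: 0% = median of neutral control wells and 100% = median of positive control wells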
# NIH3T3 tox 2: kills mouse NIH/3T3 fibroblasts | AID 651744 | shares compounds with T cruzi growth-1 | hit rate 56% among 5,600 | inhibition, % at 24.9 µM | NIH/3T3 viability, CellTiter-Glo ATP luminescence, 90 h;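 active means mean loss of cell viability signal at or above a set limit, and enough replicates individually reaching it; inconclusive means meets only the mean limit or only the replicate share; inactive means meets neither condition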;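 further: 0% = median of neutral control wells and 100% = median of positive control wells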
# An asterisk follows results filed as active; ? = inconclusive; nt = no result shown.
SMILES,T cruzi growth-1,KDM4C inh,Pf Dd2 growth,IDH1 R132H inh,T cruzi growth-2,T cruzi growth-3,3T3 cytotox,NIH3T3 tox 2
COCC(=O)N1[C@@H](C#N)[C@H](c2ccc(C#Cc3ccccc3F)cc2)[C@@H]1CO,100.5*,-0.2,-7.8,nt,103.1*,7.5,-7.0,7.3
Cc1ccc(-c2ccc3c(c2)O[C@@H](CN(C)C(=O)C2CCCCC2)[C@@H](C)CN([C@H](C)CO)S3(=O)=O)cc1,123.2*,-2.2,-67.8,nt,99.2*,93.4,13.0,106.1*
O=C(COc1ccc(Cl)cc1Br)Nc1ccccc1C(=O)NC1CCCCC1,nt,nt,nt,0.5,nt,nt,nt,nt
O=C(C[C@@H]1CC[C@@H]2[C@H](COC[C@@H](O)CN2C(=O)Nc2ccc(Cl)cc2)O1)NCCc1ccncc1,118.5*,-0.1,18.9,nt,94.2,80.3,-13.5,-8.3
C[C@H](CO)N1C[C@H](C)[C@H](CN(C)Cc2ccc(C(F)(F)F)cc2)OCCCC[C@H](C)Oc2ccc(NS(=O)(=O)c3cccs3)cc2C1=O,nt,1.2,-37.8,nt,nt,nt,nt,nt
O=C(C[C@H]1CC[C@H]2[C@@H](COC[C@H](O)CN2Cc2ccc(Oc3ccccc3)cc2)O1)N1CCN(c2ccccc2)CC1,134.4*,-0.1,-52.2,nt,105.4*,44.2,6.9,38.2*
Cc1ccccc1-c1ccc2c(c1)O[C@H](CN(C)Cc1ccncc1)[C@@H](C)CN([C@@H](C)CO)S2(=O)=O,96.8*,-0.6,?,45.2*,99.2*,98.5*,40.8*,104.8*
Cc1ccc(OCCCSc2nc(C)cc(=O)[nH]2)c(I)c1,nt,nt,nt,0.2,nt,nt,nt,nt
COc1cccc(-c2ccc3c(c2)O[C@@H](CN(C)Cc2cccnc2)[C@@H](C)CN([C@@H](C)CO)S3(=O)=O)c1,95.2*,0.3,-28.2,5.3,?,71.7,15.6,53.1*
N#C[C@@H]1[C@@H](c2ccc(-c3cccc(F)c3)cc2)[C@H](CO)N1S(=O)(=O)c1cccc(F)c1,99.0*,0.6,-52.9,nt,102.4*,82.3,40.9*,106.8*
COCC(=O)N1CC[C@@H]2[C@H]1c1cc(C#Cc3ccc(OC)cc3)ccc1N[C@@H]2CO,42.1,-1.0,-18.4,nt,nt,nt,nt,nt
Cc1noc(C)c1NC(=O)Nc1ccc2c(c1)C(=O)N([C@@H](C)CO)C[C@H](C)[C@@H](CN(C)S(=O)(=O)c1ccc(Cl)cc1)OCCCC[C@@H](C)O2,98.8*,0.5,-76.2,nt,58.5,10.2,-1.8,3.5
CCOc1cccc(-c2nnc(SCC(=O)Nc3c(C)cccc3C)n2C)c1,nt,nt,nt,-0.1,nt,nt,nt,nt
CC(C)CC#Cc1ccc2c(c1)O[C@H](CN(C)Cc1cccnc1)[C@@H](C)CN([C@H](C)CO)S2(=O)=O,96.2*,0.9,nt,3.0,104.0*,100.0*,16.2,104.5*
C[C@@H]1CN([C@H](C)CO)C(=O)c2cccc(NC(=O)c3ccc(-c4nccs4)cc3)c2O[C@@H]1CN(C)Cc1ccc(C(F)(F)F)cc1,106.1,-1.0,-46.3,-12.0,nt,nt,nt,nt
C[C@@H]1CN([C@@H](C)CO)C(=O)Cc2cc(NC(=O)CCCCCC(=O)Nc3ccccc3N)ccc2O[C@@H]1CN(C)S(=O)(=O)c1ccc(Cl)cc1,56.7,1.4,-63.0,7.6,nt,nt,nt,nt
Cc1ccc(S(=O)(=O)Nc2ccc3c(c2)C(=O)N([C@@H](C)CO)C[C@@H](C)[C@@H](CN(C)S(=O)(=O)c2c(C)noc2C)OCCCC[C@@H](C)O3)cc1,98.2*,0.3,-25.9,0.2,107.1*,57.6,16.6,-9.0
COCC(=O)N1CCCCN2[C@H](CO)[C@H](c3ccc(-c4ccc(C)cc4)cc3)[C@H]2C1,101.6*,-0.2,-0.4,nt,78.0,-3.8,-6.8,28.7*
CN(C)C(=O)c1ccc(-c2ccc([C@H]3[C@@H](CO)N4CCCCN(S(C)(=O)=O)C[C@H]34)cc2)cc1,83.3,-0.2,15.5,nt,nt,nt,nt,nt
COC(=O)c1c(C)nc(C)c(C(=O)OC)c1-c1csc(S(=O)(=O)N2CCSCC2)c1,nt,nt,nt,-1.2,nt,nt,nt,nt
Cc1sc2nc(SCC(=O)NCC3CCCO3)n(-c3ccc(F)cc3)c(=O)c2c1C (stereo not drawn),nt,nt,nt,-0.1,nt,nt,nt,nt
CCCC#Cc1ccc2c(c1)O[C@H](CN(C)C(=O)c1ccccc1)[C@H](C)CN([C@H](C)CO)S2(=O)=O,98.5*,0.5,-66.1,-0.2,107.3*,80.8,-2.8,58.4*
COc1ccc(S(=O)(=O)N2CCCCN3[C@H](C2)[C@H](c2ccc(C4=CCCCC4)cc2)[C@@H]3CO)cc1,116.9*,nt,-9.6,nt,?,43.0,19.9,26.8*
C[C@H](CO)N1C[C@H](C)[C@H](CN(C)Cc2ccccc2)Oc2ccc(NS(=O)(=O)c3ccc(F)cc3)cc2CC1=O,72.5,0.8,-41.0,4.5,nt,nt,nt,nt
Cc1cccc(-c2ccc([C@@H]3[C@H](CO)N4CCCCN(C(=O)c5cccnc5)C[C@@H]34)cc2)c1,105.1*,17.1,17.7,nt,65.9,5.7,23.4,35.5*
SMILES,T cruzi growth-1,KDM4C inh,Pf Dd2 growth,IDH1 R132H inh,T cruzi growth-2,T cruzi growth-3,3T3 cytotox,NIH3T3 tox 2
COc1cccc(S(=O)(=O)N2CCCCN3[C@H](CO)[C@H](c4ccc(C#CC(C)C)cc4)[C@H]3C2)c1,97.2*,0.8,-68.6,nt,106.2*,107.5*,32.8,103.4*
COc1ccc(NC(=O)Nc2ccc3c(c2)C(=O)N([C@H](C)CO)C[C@@H](C)[C@H](CN(C)Cc2ccc4c(c2)OCO4)OCCCC[C@@H](C)O3)cc1,101.3*,-1.1,-82.9*,nt,92.6,94.5,?,106.4*
COc1cccc(NC(=O)N(C)C[C@@H]2Oc3cc(C#Cc4ccc(F)cc4)ccc3S(=O)(=O)N([C@H](C)CO)C[C@H]2C)c1,103.1*,0.4,-77.7,nt,97.7*,93.5,22.4,55.1*
COC(OC)C1Nc2ccccc2C(=O)N1c1cccc(C(F)(F)F)c1 (stereo not drawn),nt,nt,nt,1.0,nt,nt,nt,nt
Cc1sc(NC(=O)c2ccccc2)c(C(=O)NCc2cccnc2)c1C,nt,nt,nt,-0.7,nt,nt,nt,nt
O=C(Nc1ccccc1F)N1CCCCN2[C@H](CO)[C@@H](c3ccc(/C=C/c4ccccc4)cc3)[C@@H]2C1,111.5*,-2.2,-9.5,nt,98.3*,101.1*,12.5,104.8*
COc1ccc2c3c(n(C)c2c1)[C@@H](CO)N(C(=O)C1CCC1)CC31CCN(Cc2cccc(F)c2)CC1,nt,-0.1,-71.9,nt,nt,nt,nt,nt
O=C(Cn1cc(C(=O)C2CC2)c2ccccc21)Nc1ccccc1C(F)(F)F,nt,nt,nt,0.0,nt,nt,nt,nt
